# Laboratory results from ChEMBL document CHEMBL1148318, “Synthesis and antibacterial activity of a novel class of 4'-substituted 16-membered ring macrolides derived from tylosin” (2004).
# Columns and labels:
# Assay type in all cases: functional
# Haemophilus influenzae = assay: In vitro antibacterial activity against ampicillin resistant Haemophilus influenzae 33929
# How it was run: (§1)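 MIC determined by agar dilution per NCCLS recommendations. Strains: S. pneumoniae 49619 (erythromycin-susceptible); S. pneumoniae 700904 and S. pyogenes 2912 (erm-encoded MLSB-resistant); S. pneumoniae 7701 and S. pyogenes 1323 (mef-encoded efflux-resistant); H. influenzae 33929 (ampicillin-resistant).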
# Staphylococcus aureus = assay: In vitro antibacterial activity against erythromycin susceptible Staphylococcus aureus 25923
# How it was run: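 MIC by agar dilution following NCCLS recommendations; S. aureus 25923 is an erythromycin-susceptible strain.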
# Streptococcus pneumoniae [1] = assay: In vitro antibacterial activity against efflex resistant Streptococcus pneumoniae 7701; how it was run: as §1
# Streptococcus pneumoniae [2] = assay: In vitro antibacterial activity against erythromycin susceptible Streptococcus pneumoniae 49619; how it was run: as §1
# Streptococcus pneumoniae [3] = assay: In vitro antibacterial activity against macrolide-lincosamide-streptogramin resistant Streptococcus pneumoniae 700904; how it was run: as §1
# Streptococcus pyogenes [4] = assay: In vitro antibacterial activity against efflex resistant Streptococcus pyogenes 1323; how it was run: as §1
# Streptococcus pyogenes [5] = assay: In vitro antibacterial activity against macrolide-lincosamide-streptogramin resistant Streptococcus pyogenes 2912; how it was run: as §1
SMILES,MIC (Haemophilus influenzae) [µg/mL],MIC (Staphylococcus aureus) [µg/mL],MIC (Streptococcus pneumoniae [1]) [µg/mL],MIC (Streptococcus pneumoniae [2]) [µg/mL],MIC (Streptococcus pneumoniae [3]) [µg/mL],MIC (Streptococcus pyogenes [4]) [µg/mL],MIC (Streptococcus pyogenes [5]) [µg/mL]
CC[C@H]1OC(=O)C[C@@H](O)[C@H](C)[C@@H](O[C@@H]2O[C@H](C)[C@@H](OC(=O)NCCc3ccccc3)[C@H](N(C)C)[C@H]2O)[C@@H](CC=O)C[C@@H](C)C(=O)/C=C/C(C)=C/[C@@H]1CO[C@@H]1O[C@H](C)[C@@H](O)[C@@H](OC)[C@H]1OC,16,2,2,1,> 64,0.25,> 64
CC[C@H]1OC(=O)C[C@@H](O)[C@H](C)[C@@H](O[C@@H]2O[C@H](C)[C@@H](OC/C=C/c3cnc4ccccc4c3)[C@H](N(C)C)[C@H]2O)[C@@H](CC=O)C[C@@H](C)C(=O)/C=C/C(C)=C/[C@@H]1CO[C@@H]1O[C@H](C)[C@@H](O)[C@@H](OC)[C@H]1OC,4,0.5,0.0625,0.0625,1,0.0625,8
C=CCO[C@H]1[C@H](N(C)C)[C@@H](O)[C@H](O[C@H]2[C@@H](CC=O)C[C@@H](C)C(=O)/C=C/C(C)=C/[C@H](CO[C@@H]3O[C@H](C)[C@@H](O)[C@@H](OC)[C@H]3OC)[C@@H](CC)OC(=O)C[C@@H](O)[C@@H]2C)O[C@@H]1C,8,1,0.5,0.5,> 64,0.125,32
CC[C@H]1OC(=O)C[C@@H](O)[C@H](C)[C@@H](O[C@@H]2O[C@H](C)[C@@H](O/C=C\Cc3cnc4ccccc4c3)[C@H](N(C)C)[C@H]2O)[C@@H](CC=O)C[C@@H](C)C(=O)/C=C/C(C)=C/[C@@H]1CO[C@@H]1O[C@H](C)[C@@H](O)[C@@H](OC)[C@H]1OC,4,0.5,0.0625,0.0625,0.5,0.0625,16
CC[C@H]1OC(=O)[C@H](C)[C@@H](O[C@H]2C[C@@](C)(OC)[C@@H](O)[C@H](C)O2)[C@H](C)[C@@H](O[C@@H]2O[C@H](C)C[C@H](N(C)C)[C@H]2O)[C@](C)(O)C[C@@H](C)C(=O)[C@H](C)[C@@H](O)[C@]1(C)O [ERYTHROMYCIN],4,0.5,8,0.06,> 64,16,> 64
CC[C@H]1OC(=O)C[C@@H](O)[C@H](C)[C@@H](O[C@@H]2O[C@H](C)[C@@H](O[C@H]3C[C@@](C)(O)[C@@H](O)[C@H](C)O3)[C@H](N(C)C)[C@H]2O)[C@@H](CC=O)C[C@@H](C)C(=O)/C=C/C(C)=C/[C@@H]1CO[C@@H]1O[C@H](C)[C@@H](O)[C@@H](OC)[C@H]1OC [TYLOSIN],8,2,0.25,0.25,64,0.25,> 64
